This note sets out measurements from ChEMBL document CHEMBL1159312, “Novel bioactive clerodane diterpenoids from the leaves and twigs of Casearia sylvestris” (J Nat Prod, 2002).

Values after ≈ are worked out from the molar mass of the structure shown.

The test system of experiment [1] is KB. Put plainly: Cytotoxicity against human KB cells after 72 hrs by MTS method. It counts as functional, cell-based. (Formazan colour is commonly taken as a measure of viable cells.)
Experiment [2] has as its system Aspergillus niger. Nature of the experiment: Antifungal activity against Aspergillus niger. It counts as functional. The procedure, abridged:
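Disk diffusion assay measuring growth inhibition of Aspergillus niger, run by an earlier published method. The zone of inhibition is reported as an area rather than a diameter.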

Experiment [3] relates to LX-1. Nature of the experiment: Cytotoxicity against human LX1 cells after 72 hrs by MTS method. The following applies: LX-1, 72 h. It counts as functional, cell-based. The method, boiled down: (§1)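 Cells grown in McCoy's 5A with 10% heat-inactivated fetal bovine serum and seeded 24 h before dosing. Serially diluted compound was added, then incubated 72 h at 37 °C. MTS with phenazine methosulfate was added for 3 h more, and absorbance at 492 nm gave survival relative to untreated controls. IC50 was taken from six-point curves (5-fold dilutions), each point in duplicate.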

For experiment [4], the system named is HCT-116. Nature of the experiment: Cytotoxicity against human HCT116 cells after 72 hrs by MTS method. The following applies: HCT-116, 72 h. It counts as functional, cell-based. The method, boiled down:
as §1

Experiment [5] has as its system A2780. Nature of the experiment: Cytotoxicity against human A2780 cells after 72 hrs by MTS method. It counts as functional, cell-based. The following applies: A2780, 72 h. The procedure, abridged:
as §1

Broadly, the EC50 is the concentration that produces a half-maximal response. Read a low EC50 as higher potency in that assay. The IC50 is the concentration that gives 50% inhibition. For the molecule `C=C/C(C)=C/C[C@]1(C)[C@H](C)C[C@H](O)[C@]23C(=C[C@@H](OC(=O)C(C)CC)C[C@@H]12)[C@@H](OC(C)=O)O[C@H]3OC(C)=O` (some centres undefined) [CASEARVESTRIN B], the EC50 in experiment [1] turned out to be 1.4 µg/mL (≈ 2.7 µM). Further, the “inhibition zone (IZ)” value in experiment [2] came out at 296 mm2. The IC50 is 200 nM in experiment [3], 250 nM in experiment [4] and 320 nM in experiment [5].

`C=C/C(C)=C/C[C@]1(C)[C@H](C)C[C@H](O)[C@]23C(=C[C@@H](OC(=O)C(C)C)C[C@@H]12)[C@@H](OC(C)=O)O[C@H]3OC(C)=O` [CASEARVESTRIN A]: the EC50 in experiment [1] came out at 1.4 µg/mL (≈ 2.77 µM). Also, the “inhibition zone (IZ)” value in experiment [2] turned out to be 348 mm2. Besides, the IC50 is 540 nM in experiment [3], 710 nM in experiment [4] and 820 nM in experiment [5].

As to `C[C@@H]1[C@H](O)[C@@H](C)/C=C/C=C/C=C/C=C/C=C/C=C/C=C/[C@H](O[C@@H]2O[C@H](C)[C@@H](O)[C@H](N)[C@@H]2O)C[C@@H]2O[C@](O)(C[C@@H](O)C[C@@H](O)[C@H](O)CC[C@@H](O)C[C@@H](O)CC(=O)O[C@H]1C)C[C@H](O)[C@H]2C(=O)O` [AMPHOTERICIN B], the “inhibition zone (IZ)” value in experiment [2] is recorded as 254 mm2.

For `C=C/C(C)=C/C[C@]1(C)[C@H](C)C[C@H](O)[C@]23C(=C[C@@H](OC(=O)CCCCC)C[C@@H]12)[C@@H](OC(C)=O)O[C@H]3OC(C)=O` [CASEARVESTRIN C], the response in experiment [1] was half-maximal at 0.34 µg/mL (≈ 0.638 µM) (EC50). For the same molecule, in experiment [2], the “inhibition zone (IZ)” value was found to be 177 mm2. Moreover, the IC50 in experiment [3] stood at 290 nM; in experiment [4], 260 nM; in experiment [5], 420 nM.

For `CC[C@@]1(O)C(=O)OCc2c1cc1n(c2=O)Cc2cc3ccccc3nc2-1` [CAMPTOTHECIN], the IC50 in experiment [3] was 120 nM; in experiment [4], 9 nM; in experiment [5] it was 4 nM.
